This is a sample that favours compounds with a hit; in the whole collection about 1.7% have one here.
HNF4A DNA FP: change in binding of human HNF4 alpha to DNA. P41235. HNF4a-FITC DNA binding, fluorescence polarization, 1 h. activity change, % at 10 µM. 360,000 compounds, 0.3% hits; in the data active = activity change above about 30%, passing the limit was not always enough
CSN deneddyl inh: blocks human CSN-mediated cullin deneddylation | inhibition, % at 12.5 µM | 360,000 compounds, 0.38% hits | Q92905 | AID 651999 | Purified CSN, SCF-Nedd8-OG deneddylation, fluorescence polarization;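 active = pattern-corrected inhibition above about 35%, with an unprinted fluorescence ratio check between 0.5 and 1.5, limit read from the data, passing the limit was not always enough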;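 also: 0% = enzyme with substrate and 100% = substrate without enzyme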
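Material: human Csn5 produced in HEK293T cells; Input: enzyme 0.24 nM; Reagent: SCFSkp2-Nedd8OG substrate at 10 nM final; Dosing: 12.5 µM compound; Incubation: 90 min reaction at room temperature; Detection: fluorescence polarization of the substrate; Evaluation: % inhibition of substrate cleavage by Csn5; Control set: substrate-only high control, full reaction low control.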
IDE cell inh: cellular human IDE inhibition. HEK cells, FAbetaB cleavage, fluorescence polarization. inhibition, % at 5.59 µM. AID 434962. 320,000 compounds, 0.41% hits. P14735;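 active = percent inhibition above the average of all tested compounds plus 3 SD, set per screening campaign, cut at about 16% in these data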;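 also: IDE supplied by intact live HEK cells; FP after avidin binding of uncleaved biotin substrate so inhibition keeps polarization high; 0% = DMSO wells and 100% = 60 µM reference IDE inhibitor Ii1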
Target sequence (P14735 whole entry, looked up): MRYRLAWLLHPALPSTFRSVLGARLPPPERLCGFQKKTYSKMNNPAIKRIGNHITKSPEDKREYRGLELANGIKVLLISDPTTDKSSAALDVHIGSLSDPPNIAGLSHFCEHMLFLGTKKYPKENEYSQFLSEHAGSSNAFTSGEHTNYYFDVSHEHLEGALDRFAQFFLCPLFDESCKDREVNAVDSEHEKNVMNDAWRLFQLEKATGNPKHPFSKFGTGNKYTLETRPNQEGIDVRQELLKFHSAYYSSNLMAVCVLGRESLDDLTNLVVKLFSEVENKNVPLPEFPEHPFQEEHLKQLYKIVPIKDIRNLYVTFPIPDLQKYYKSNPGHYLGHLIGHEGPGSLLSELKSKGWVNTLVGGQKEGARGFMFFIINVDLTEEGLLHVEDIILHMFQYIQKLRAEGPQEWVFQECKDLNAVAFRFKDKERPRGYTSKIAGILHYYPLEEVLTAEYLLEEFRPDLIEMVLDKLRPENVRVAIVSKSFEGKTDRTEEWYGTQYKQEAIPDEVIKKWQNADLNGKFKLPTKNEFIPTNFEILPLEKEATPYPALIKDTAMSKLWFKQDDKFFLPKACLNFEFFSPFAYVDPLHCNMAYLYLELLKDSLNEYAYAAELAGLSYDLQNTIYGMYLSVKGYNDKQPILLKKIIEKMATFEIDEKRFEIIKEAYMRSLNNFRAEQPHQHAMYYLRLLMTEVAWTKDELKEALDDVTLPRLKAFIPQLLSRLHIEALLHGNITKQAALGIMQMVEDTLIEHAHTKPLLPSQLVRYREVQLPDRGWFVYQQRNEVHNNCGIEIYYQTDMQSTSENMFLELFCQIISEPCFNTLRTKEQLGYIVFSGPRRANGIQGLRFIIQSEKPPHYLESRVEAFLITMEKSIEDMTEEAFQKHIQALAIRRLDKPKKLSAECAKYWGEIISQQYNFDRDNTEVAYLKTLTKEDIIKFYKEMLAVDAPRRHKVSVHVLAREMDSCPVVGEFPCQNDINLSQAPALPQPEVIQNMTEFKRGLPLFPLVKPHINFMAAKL
TPT1 inhibitor: inhibitors of Candida albicans tRNA 2'-phosphotransferase TPT1; recombinant caTPT1, FP RNA substrate dephosphorylation; inhibition, % at 5 µM; 300,000 compounds, 0.81% hits;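 active = inhibition above the mean of all tested compounds plus 3 SD, set per screening campaign, cut at about 24% in these data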;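 also: plate controls were DMSO alone for no effect and ferristatin control at 100 nM for full effect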
Tb MetRS inh: Trypanosoma brucei MetRS inhibition; purified T. brucei MetRS, ATP depletion, Kinase-Glo luminescence; inhibition, % at 11.9 µM; 360,000 compounds, 0.4% hits; AID 624268;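 active = inhibition above a per-plate cutoff of the control wells' mean inhibition plus 3 SD, cut at about 5.5% in these data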;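 also: 0% = DMSO wells median and 100% = median of wells with control inhibitor compound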
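Material: parasite MetRS enzyme / Replication: singlicate, one well per compound / Signal: luminescence of leftover ATP / Schedule: 2 h aminoacylation at 25 °C after 15 min preincubation / Medium: HEPES-MgCl2-KCl buffer plus DTT, spermine, BSA, pyrophosphatase / Doses: 11.9 µM single point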
IDE cell activ: IDE (human) activation, cell-based; P14735; HEK cells, FAbeta-B cleavage, fluorescence polarization; 0% vehicle, 100% cell-free pure enzyme wells; activation, % at 5.96 µM; 340,000 compounds, 0.073% hits;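 active = activation above the mean of all tested compounds plus 3 SD, set per screening campaign, cut at about 17% in these data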
CSN deneddyl val: validation of inhibitors of human CSN-mediated cullin deneddylation; Csn5 deneddylation of SCF-Nedd8OG, fluorescence polarization, 90 min; shares compounds with CSN deneddyl inh; AID 720654; 540 compounds, 62% hits; inhibition, % at 16.6 µM; in the data active = inhibition above about 50%;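 also: 0% = DMSO with enzyme and 100% = no enzyme wells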
MMP-2 counter: counter-screen for CSN deneddylation inhibitors: human MMP-2 inhibition; shares compounds with CSN deneddyl inh; recombinant MMP-2, FRET substrate fluorescence, 60 min; inhibition, % at 16.6 µM; 540 compounds, 33% hits;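 active = corrected plate-normalized z-score of 5 or more, or -5 or less, or inhibition of 15% or more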;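 also: plate controls were DMSO wells with enzyme for no effect and buffer wells lacking MMP-2 for full effect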
Thrombin cntr: blocks bovine thrombin in a CSN deneddylation counter-screen | shares compounds with CSN deneddyl inh | bovine thrombin cleavage of Ub4-pepOG, fluorescence polarization | inhibition, % at 16.6 µM | 540 compounds, 49% hits | AID 720656;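 active = inhibition at or above a set limit, with a fluorescence interference ratio between 0.5 and a set maximum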
HNF4a DNA conf: change in binding of human HNF4 alpha to DNA, retest | shares compounds with HNF4A DNA FP | HNF4A-FITC DNA binding, fluorescence polarization, 1 h | activity change, % at 12.5 µM | 210 compounds, 99% hits | AID 1224897; call rule not given here
* marks the source's active call; other numbers are inactive results; . = no result given.

SMILES	HNF4A DNA FP	CSN deneddyl inh	IDE cell inh	TPT1 inhibitor	Tb MetRS inh	IDE cell activ	CSN deneddyl val	MMP-2 counter	Thrombin cntr	others
C#CCOCCOCCOCCNc1nc(N2CCN(C(=O)[C@H](CCCCN)n3cc([C@@H](N)C(C)CC)nn3)CC2)nc(N2CCN(C(=O)[C@H](CCCCN)n3cc([C@@H](N)CC(C)C)nn3)CC2)n1 (stereo not given in full)	71.9*	68.9*	3.0	1.8	-0.2	0.1	.	.	.	HNF4a DNA conf=111.9*
O=c1[nH]c2ccccc2[n+]([O-])c1-c1ccccc1	-0.2	3.6	0.9	3.0	-0.7	2.6	.	.	.
Cc1cc(C)n2c(NC3CCCCC3)c(-c3ccc(F)cc3)nc2n1	3.8	10.0	.	.	-0.1	.	.	.	.
CN(C)CCCN(C(=O)c1ccc(S(=O)(=O)N2CCc3ccccc3C2)cc1)c1nc2ccc(F)cc2s1	57.0*	98.5*	0.7	-4.4	-0.1	3.6	-32.8	-0.6	-13.6
O=C(NN1C(=O)/C(=C/c2cccs2)SC1=S)c1ccccc1	0.9	3.0	0.1	-0.7	-3.1	-1.9	.	.	.
C=CCN1C(=O)/C(=C2/Sc3ccc(OC)cc3N2C)SC1=Nc1cccc(O)c1	47.4*	24.9	0.3	14.2	0.4	-2.3	.	.	.	HNF4a DNA conf=69.5*
CCOC(=O)/C(=C\c1ccc(N2CCC(c3ccccc3)=N2)cc1)C(C)=O	22.3	38.0*	.	.	-0.2	-84.0	20.1*	-58.0*	27.5*
CCN1C(=O)/C(=C/N2CCc3ccccc32)SC1=S	50.2	37.0*	-3.2	17.6	-0.7	3.7	103.9*	0.8	-8.9
Cc1cc(=O)oc2cc(OCC(=O)c3ccc4c(c3)NC(=O)CO4)ccc12	161.0*	75.9*	-5.7	-2.3	1.0	5.0	.	.	.	HNF4a DNA conf=45.5*
N=C(N)c1ccc(/C=C/c2ccc(C(=N)N)cc2O)cc1	18.2	45.7*	6.5	-1.9	-0.2	-0.5	-17.4	-2.4	31.9*
O=C(N/C(=C/c1ccc(Cl)cc1)c1nc2ccccc2[nH]1)c1ccco1	3.1	2.0	-0.9	-1.2	-0.7	-1.1	.	.	.
CCOc1cc(Br)ccc1S(=O)(=O)NCc1ccccc1	1.4	-0.2	5.3	0.1	-0.2	-0.9	.	.	.
CC(=O)c1ccc(NC(=O)C(=O)c2cn(CC(=O)N3CCCCC3)c3ccccc23)cc1	-0.7	5.1	-2.7	0.6	-0.4	4.4	.	.	.
COCCNC(=O)C(=O)N/N=C/c1ccccc1C(F)(F)F	-11.0	-2.4	-2.0	1.4	-0.8	3.4	.	.	.
COC(=O)c1ccccc1S(=O)(=O)NNC(=O)c1nn(C)c(=O)c2ccccc12	0.1	0.9	5.8	.	-0.1	4.4	.	.	.
Cc1cc(N)c2cc(NC(=O)/C=C/c3ccccc3Cl)ccc2n1	37.1*	107.8*	-0.7	-2.0	-0.7	28.3*	-38.7	54.2*	-5.4
COc1ccccc1-n1cnc2c(c1=O)c1nc3ccccc3nc1n2-c1ccc(C)c(C)c1	23.0	88.4*	.	.	-1.3	7.0	123.8*	9.3	2.0
O=C(/C=C/c1ccco1)Nc1scc(-c2ccccc2)c1C(=O)O	-35.5	37.8*	-4.3	-0.4	-1.4	-3.9	25.2	9.4	6.3
COCCCn1c(=O)/c(=C/c2ccccc2OC(F)F)s/c1=C(\C#N)C(=O)NCCOC	12.8	33.0	.	.	-0.2	7.5	.	.	.
O=C1NC(=O)C2(CCCCC2C2CCCCC2)N1 (stereo not given)	1.0	1.1	.	.	0.2	1.7	.	.	.
O=C1C(=C(I)I)c2ccccc2-c2ccccc21	-0.1	51.8*	.	.	4.8	-2.5	62.6*	9.9	-35.6
C#CCNC(=O)c1cc(-c2ccccc2)sc1N	67.1*	22.4	.	.	0.5	.	.	.	.	HNF4a DNA conf=79.8*
